According to PMC10023024 (Clinical Pharmacokinetics, 2023):

Assay type: in vivo, human
Outline: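 Tablets co-formulated with SNAC, 3 mg on Days 1–5 then 7 mg on Days 6–10. Reference arm: ≥6 h overnight fast, 8 am dose, 30-min post-dose fast. Other arms: ~760 kcal meal, then 2/4/6 h fast, 8 pm dose, 30-min or overnight post-dose fast. Plasma sampled 10 min–24 h after 10th dose and measured by validated LC-MS/MS. AUC0–24h by linear trapezoidal method; log values back-transformed to geometric-mean ratios with 95% CI.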

[1] = 2 h–30 min, 4 h–30 min and 6 h–30 min arms vs night–30 min, p < 0.0001

Compound: CC[C@H](C)[C@H](NC(=O)[C@H](Cc1ccccc1)NC(=O)[C@H](CCC(=O)O)NC(=O)[C@H](CCCCNC(=O)COCCOCCNC(=O)COCCOCCNC(=O)CC[C@H](NC(=O)CCCCCCCCCCCCCCCCC(=O)O)C(=O)O)NC(=O)[C@H](C)NC(=O)[C@H](C)NC(=O)[C@H](CCC(N)=O)NC(=O)CNC(=O)[C@H](CCC(=O)O)NC(=O)[C@H](CC(C)C)NC(=O)[C@H](Cc1ccc(O)cc1)NC(=O)[C@H](CO)NC(=O)[C@H](CO)NC(=O)[C@@H](NC(=O)[C@H](CC(=O)O)NC(=O)[C@H](CO)NC(=O)[C@@H](NC(=O)[C@H](Cc1ccccc1)NC(=O)[C@@H](NC(=O)CNC(=O)[C@H](CCC(=O)O)NC(=O)C(C)(C)NC(=O)[C@@H](N)Cc1cnc[nH]1)[C@@H](C)O)[C@@H](C)O)C(C)C)C(=O)N[C@@H](C)C(=O)N[C@@H](Cc1c[nH]c2ccccc12)C(=O)N[C@@H](CC(C)C)C(=O)N[C@H](C(=O)N[C@@H](CCCNC(=N)N)C(=O)NCC(=O)N[C@@H](CCCNC(=N)N)C(=O)NCC(=O)O)C(C)C [oral semaglutide, semaglutide]
- AUC0–24h Day 10 estimated treatment ratio range [1]: 0.12–0.43
- Cmax Day 10 estimated treatment ratio range [1]: 0.12–0.44
- reduction of exposure to semaglutide compared with reference arm (night–30 min) (all alternative treatment arms, even 6 h–30 min): more than 50%
- median Tmax on Day 10, range across treatment arms (all five treatment arms): 48 to 60 min
